Bioassay records (PubChem BioAssay)
Most compounds without a hit are left out; they make up all but 3.7% or so of the library.
KCNK9 block: inhibitors of human KCNK9 two-pore domain potassium channel | Q9NPC2 | HEK293 KCNK9, FluxOR thallium flux fluorescence; active compounds read low | B-score at 10 µM | actives 1.2% (n = 310,000);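 active means ratio B-score over 3 SD below the library mean, with starting fluorescence within 5 SD of its mean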;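 further: negative B-score means less thallium flux so channel inhibition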
Kir21 inh: blocks the mouse Kir2.1 inward-rectifier potassium channel; actives 0.85% (n = 310,000); P35561; B-score at 10 µM; HEK293-Kir2.1, FluxOR thallium flux fluorescence; active compounds read low;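 active means fluorescence ratio B-score at or below minus 3 SD of library scores, with starting-brightness B-score within 2 SD, cut at about -4.2 in these data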;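 further: channel flux triggered by added potassium and thallium sulfate stimulus; B-score of peak minus minimum fluorescence over baseline after thallium stimulus; more negative B-score means stronger Kir2.1 block with less thallium influx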
KCNQ1 inh: inhibitors of human KCNQ1 potassium channel; CHO-K1 KCNQ1, FluxOR thallium flux fluorescence; active compounds read high; B-score at 10 µM; actives 1.3% (n = 310,000);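 active means compounds whose thallium flux B-score, printed positive for inhibition, exceeds three library SD while starting fluorescence stays within three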;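 further: channel opened by potassium depolarization with thallium stimulus after 20 min compound exposure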
Target sequence (P51787 whole entry, looked up): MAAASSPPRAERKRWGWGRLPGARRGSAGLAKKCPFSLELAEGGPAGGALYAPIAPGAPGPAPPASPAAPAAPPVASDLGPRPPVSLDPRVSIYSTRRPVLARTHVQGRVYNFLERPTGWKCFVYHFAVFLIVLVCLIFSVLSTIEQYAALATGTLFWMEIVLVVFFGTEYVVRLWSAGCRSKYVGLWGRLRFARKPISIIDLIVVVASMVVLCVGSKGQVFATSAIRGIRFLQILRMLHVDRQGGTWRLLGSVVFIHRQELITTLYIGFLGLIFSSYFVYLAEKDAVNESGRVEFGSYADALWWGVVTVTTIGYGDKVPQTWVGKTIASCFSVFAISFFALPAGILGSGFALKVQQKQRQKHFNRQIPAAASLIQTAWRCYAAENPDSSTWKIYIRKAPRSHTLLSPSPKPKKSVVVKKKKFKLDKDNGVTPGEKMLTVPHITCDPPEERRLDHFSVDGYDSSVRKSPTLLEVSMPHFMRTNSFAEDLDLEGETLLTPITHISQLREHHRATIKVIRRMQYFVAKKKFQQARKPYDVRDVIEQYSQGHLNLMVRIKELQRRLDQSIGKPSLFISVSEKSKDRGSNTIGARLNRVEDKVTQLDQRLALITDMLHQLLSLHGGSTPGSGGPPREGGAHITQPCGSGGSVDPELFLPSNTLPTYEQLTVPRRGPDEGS
KCNK3 block: human KCNK3 channel inhibition, primary screen | O14649 | CHO-KCNK3 thallium flux, FluxOR fluorescence; active compounds read low | B-score at 10 µM | actives 0.84% (n = 340,000);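 active means B-score under library mean minus 4 SD, starting fluorescence ratio at most library mean plus 5 SD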;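 further: more negative B-score means stronger inhibition of thallium flux through KCNK3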
KCNQ1 act: human KCNQ1 channel potentiation or activation; P51787; CHO-K1 KCNQ1, thallium flux FluxOR fluorescence; active compounds read high; AID 2648; B-score at 10 µM; actives 0.35% (n = 310,000);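 active means fluorescence ratio B-score, a plate-corrected score, at least three library SD, with initial intensity B-score within 5 SD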
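Assay system: stable KCNQ1 CHO-K1 line; medium: assay buffer, equal DMSO in all wells; timing: 90 min dye loading and 20 min compound exposure, both at room temperature; technique: kinetic FluxOR thallium fluorescence, 10-s 1-Hz baseline, 110-s post-stimulus read; read-out basis: B score of baseline-normalized fluorescence ratio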
hERG protect: shields human hERG channel from block by proarrhythmic agents | Q12809 | CHO-hERG, FluxOR thallium flux, dofetilide IC70 present | actives 0.51% (n = 310,000) | activation (rescue from dofetilide block), less the hit threshold, % at 10 µM | AID 1511;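 active means activation above the mean of controls blocked by dofetilide plus 5 SD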;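 further: thallium influx through hERG after potassium depolarization seen as dye fluorescence rise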
KCNK9 block conf: human KCNK9 inhibitor confirmation; shares compounds with KCNK9 block; HEK293 KCNK9 cells, FluxOR thallium flux fluorescence; inhibition, % at 10 µM; actives 43% (n = 4,900);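 active means thallium signal inhibited by more than 5 SD of the compound-free buffer control wells, on both duplicate plates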;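 further: 0% = assay buffer control wells without compound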
Kir2-1 spec: selectivity of KCNK9 modulators against mouse Kir2.1; shares compounds with KCNK9 block; Kir2.1 cells, FluxOR thallium flux fluorescence; inhibition, % at 10 µM; actives 4% (n = 4,900);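 active means thallium signal drop more than 5 SD beyond the mean of the no-compound control wells, seen in both duplicate plates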;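 further: signal is fluorescence rise after thallium addition divided by baseline fluorescence; plate controls were assay buffer only for no effect and full block by chlorpromazine control for full effect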
KCNK9 uninduced: second check of KCNK9 modulator effects in non-induced HEK293 cells; shares compounds with KCNK9 block; FluxOR thallium flux; inhibition, % at 10 µM; actives 40% (n = 4,900); AID 492997;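 active means thallium signal drop beyond 5 SD of the untreated control mean, on both duplicate plates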;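 further: plate controls were buffer only IC0 wells for no effect and SID17386958 at its maximal inhibitory level for full effect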
Numbers without * were called inactive; i = inactive; . = not tested or not shown.

SMILES | KCNK9 block | Kir21 inh | KCNQ1 inh | KCNK3 block | KCNQ1 act | hERG protect | KCNK9 block conf | Kir2-1 spec | KCNK9 uninduced
CCOC(=O)Cn1c(S(=O)(=O)Cc2ccc(F)cc2)nc(-c2ccccc2)c1-c1ccccc1 | -9.1* | -1.1 | i | i | i | -7 | 34%* | i | 39%*
COc1ccc(C(=O)N2CCOC2CNC(=O)C(=O)NCCc2ccc(OC)c(OC)c2)cc1 (stereo not drawn) | i | -1.4 | i | i | i | -6 | . | . | .
Nc1nc(Nc2cccc(C(F)(F)F)c2)nc(C(F)(F)F)n1 | -9.3* | 2 | i | i | i | -6 | 40%* | i | i
CC1(C)CC(=O)C2=C(C1)Nc1ccccc1S2 | i | 0.71 | i | i | i | -15 | . | . | .
COc1cccc(/C=C(/C(=O)OCC(=O)NC2CCCC(C)C2C)c2ccccc2)c1 (stereo not drawn) | -9.3* | -0.16 | 10* | i | i | -30 | 43%* | i | 44%*
CCN(CC(=O)Nc1ccc(NC(C)=O)cc1)C(=O)CN1C(=O)C2CCCCC2C1=O (stereo not drawn) | . | . | . | i | . | . | . | . | .
COc1ccc([C@@H](C)NC(=O)c2ccc3oc(C(C)C)nc3c2)cc1 | i | -1.1 | i | i | i | -9 | . | . | .
O=C(CN(c1cccc(C(F)(F)F)c1)S(=O)(=O)c1ccc(Cl)c([N+](=O)[O-])c1)NCc1ccccc1Cl | -8.3* | 0.08 | i | i | i | -8 | 42%* | i | 36%*
COc1ccc(C(CNC(=O)c2ccc(NS(=O)(=O)c3ccc(F)c(C)c3)cc2)N2CCOCC2)cc1 (stereo not drawn) | i | -0.16 | i | i | i | -15 | . | . | .
O=C(CN1C(=O)C2CC=CCC2C1=O)Nc1nnc(C2CC2)s1 (stereo not drawn) | . | . | . | i | . | . | . | . | .
NS(=O)(=O)c1ccc(NCc2ccccc2OCc2ccccc2F)cc1 | i | -0.31 | i | i | i | -7 | . | . | .
Cc1ccc(C)c(N2CCN(C(=O)c3ccc(CS(=O)Cc4cccc(Cl)c4)o3)CC2)c1 (stereo not drawn) | i | 0.11 | i | i | i | -14 | i | i | i
O=C(CN1CCN(c2cccc(C(F)(F)F)c2)CC1)Nc1cccc(C(F)(F)F)c1 | i | -0.4 | 9* | i | i | -17 | i | i | i
CCOC(=O)c1nc(Nc2cc(Cl)ccc2OC)c2ccccc2n1 | -13* | -1.2 | i | i | i | -3 | 46%* | i | i
CCCCn1c(NS(=O)(=O)c2ccc(C)cc2)c(S(=O)(=O)c2ccccc2)c2nc3ccccc3nc21 | i | -1.7 | i | i | 9* | -9 | i | i | i
Clc1ccc(COn2c(-c3ccc(Cl)cc3)nc3ccccc32)cc1 | -16* | 1.5 | i | -11* | i | -12 | 80%* | i | 36%*
COc1cccc(NC(=O)Nc2ccncc2)c1 | i | -1.1 | i | i | i | -4 | . | . | .
CC(=O)Nc1ccc(S(=O)(=O)N2C(=O)c3cccc4cccc2c34)cc1 | i | 2.2 | i | . | i | -6 | . | . | .
COc1ccc(/C=N/N(c2ccccc2)c2ccccc2)cc1O | i | 1.9 | 8* | i | i | -11 | i | i | i
COc1ccc(C(=O)NC(C)CCc2ccccc2)c(O)c1 (stereo not drawn) | i | 0.03 | i | i | i | -11 | . | . | .
COc1ccc(-c2noc(=O)n2CC(=O)N2CCC(Cc3ccccc3)CC2)cc1 | i | 0.68 | i | i | i | -11 | . | . | .
CCOc1ccccc1NC(=O)c1cccc(NC(=O)C2CCCC2)c1 | -13* | 0.62 | i | i | i | -17 | 58%* | i | i
Cc1ccc(C)c(S(=O)(=O)N2CCN(C(=O)Cc3sc(C)nc3-c3ccc(F)cc3)CC2)c1 | . | . | . | i | . | . | . | . | .
CCOC(=O)[C@@H]1[C@H]2COc3ccc(Br)cc3[C@H]2N2C(=O)N(c3ccc(Br)cc3)C(=O)[C@]12C | -16* | 0.29 | i | i | i | -10 | 70%* | i | 28%*
COc1ccc(NC(=O)c2cc3sccc3n2Cc2ccc(F)cc2)cc1OC | -12* | -1.9 | i | i | i | -9 | 57%* | i | 30%*
SMILES | KCNK9 block | Kir21 inh | KCNQ1 inh | KCNK3 block | KCNQ1 act | hERG protect | KCNK9 block conf | Kir2-1 spec | KCNK9 uninduced
CC1(C)C=Cc2c(c3c(c4c(=O)c(-c5ccc(O)cc5)coc24)OC(C)(C)CC3)O1 | -10* | -0.4 | i | i | i | -7 | 50%* | i | 26%*
Cc1csc(NC(=O)c2cc(-c3ccccc3)nc3ccccc23)n1 | -9.8* | 0.28 | i | i | i | -12 | 42%* | i | 40%*
COc1ccc(-c2c([C@H]3[C@@H]4C=CCC[C@@]4(C)C(=O)N3Cc3ccccc3)ccc3ccccc23)cc1OC | i | 0.24 | i | i | i | -18 | i | i | i
CN(C)S(=O)(=O)c1ccc(C(=O)N2CCN(S(=O)(=O)c3ccc4c(c3)OCCO4)CC2)cc1 | . | . | . | i | . | . | . | . | .
O=C(NCc1ccccc1)C1(c2cccc(F)c2)CCCC1 | i | -1.9 | i | i | i | -11 | . | . | .
CCOc1ccc(/C=C2\SC(=S)N(N3C(=O)C4CC4C3=O)C2=O)cc1 (stereo not drawn) | i | -0.19 | i | i | i | -6 | . | . | .
COc1cccc(-n2c(C)cc(/C=C3\C(=N)N4N=C(CC(=O)N5CCOCC5)SC4=NC3=O)c2C)c1 | i | -0.03 | i | i | i | -4 | . | . | .
N#Cc1cc(-c2ccccc2)cnc1Sc1ccc(Cl)cc1 | i | 0.7 | i | i | i | -14 | i | i | i
COc1cc2c(cc1OC)CN(C(=O)c1cc(C3CC3)nn1-c1ccccc1)CC2 | . | . | . | i | . | . | . | . | .
CN1CSC2=C(C#N)C(c3cccc(OCc4ccccc4)c3)CC(=O)N2C1 (stereo not drawn) | i | 0.26 | i | i | i | -7 | i | i | i
Fc1cccc(-c2cc3nc4c(c(NCc5ccco5)n3n2)CCCC4)c1 | -10* | 0.4 | i | i | i | -14 | 37%* | i | 32%*
COc1ccc(-c2cc(C(F)(F)F)nc(SCc3cccc(C(=O)O)c3)n2)cc1 | i | -2.2 | i | i | i | -16 | i | i | i
